MrgX1 antag – antagonists of human MrgX1 receptor; B-score at 10 µM; 310,000 tested, 1.3% active; AID 588676; MRGX1-HEK293 calcium flux, Fluo-4, BAM8-22 antagonism; stronger effect = lower value;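 active = calcium-response B-score plate-corrected more than 3 library SD below zero, starting fluorescence within 5 deviations, no agonist response on first addition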;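 also: peak minus trough fluorescence over baseline after final BAM8-22 challenge near maximal dose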
Target sequence (Q96LB2 whole entry, looked up): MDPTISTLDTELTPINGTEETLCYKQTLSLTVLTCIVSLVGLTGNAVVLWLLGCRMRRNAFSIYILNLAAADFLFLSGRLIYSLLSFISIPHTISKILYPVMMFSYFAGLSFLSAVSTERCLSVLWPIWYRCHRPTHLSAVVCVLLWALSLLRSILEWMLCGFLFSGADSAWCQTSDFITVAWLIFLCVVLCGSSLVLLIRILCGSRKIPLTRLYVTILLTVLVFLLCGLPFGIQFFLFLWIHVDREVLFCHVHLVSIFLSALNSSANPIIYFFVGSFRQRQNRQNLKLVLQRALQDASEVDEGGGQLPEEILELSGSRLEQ
MrgX1 ag – human MrgX1 receptor agonism, primary screen | Q96LB2 | MrgX1-HEK293 cells, Fluo-4 calcium fluorescence, agonist mode; stronger effect = higher value | B-score at 10 µM | 310,000 tested, 0.44% active;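 active = calcium response B-score plate-corrected fluorescence ratio at least 3 library SD, with starting fluorescence B-score inside 5 SD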
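Test system: HEK293 cells stably expressing human MrgX1 receptor; amount: 15,000 cells per well; doses: compound delivered in addition one of three; times: overnight plating before 1 h dye loading; detection: Fluo-4 NW calcium-flux fluorescence, kinetic read; read-out basis: B-scored fluorescence response ratio; controls: positive and negative controls per plate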
MrgX1 PAM – allosterically activates human MrgX1 receptor signaling; 310,000 tested, 0.63% active; MrgX1-HEK293, Fluo-4 calcium flux, FDSS; stronger effect = higher value; B-score at 10 µM; AID 588675;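 active = plate-corrected calcium response at least 3 library SD above typical, normal starting fluorescence, not activating the receptor alone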;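 also: compound read alongside a low EC10 to EC30 dose of BAM8-22 agonist; peak minus trough fluorescence over baseline measured at the second addition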
RGS4 pot – RGS4 potentiation or activation; HEK293 M3R/inducible RGS4, carbachol calcium flux Fluo4; stronger effect = lower value; B-score at 10 µM; 310,000 tested, 0.92% active; AID 463111;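 active = B-score of the integrated calcium signal more than 4 SD below the library mean, with starting fluorescence not abnormally high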;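 also: negative B-score means reduced calcium response which marks RGS4 activation or potentiation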
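test system = HEK293 cells with stable M3R and inducible RGS4 | schedule = recording 10 s baseline at 1 Hz, 100 s post-agonist | technique = Fluo4-AM (2 µM) calcium-flux fluorescence, kinetic read | measure = Agonist-evoked peak-minus-minimum fluorescence over baseline, integrated ratio, B score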
Lipid droplet – hepatic lipid droplet formation modulation | AML12 mouse hepatocytes, oleate lipid droplets, BODIPY imaging | inhibition, % at 6.5 µM | 240,000 tested, 0.4% active;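 active = lipid droplet intensity inhibited by at least 50%, with more than 500 cells counted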
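Assay system: AML12 hepatocytes (mouse) / Also added: 100 µM oleic acid challenge / Times: overnight treatment with compound plus oleate / Detection: high-content imaging of BODIPY-stained droplets and DAPI nuclei / Evaluation: % inhibition of lipid droplet signal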
RGS4 block – human RGS4 inhibition. HEK293 M3R/RGS4 inducible, Fluo-4 calcium flux; stronger effect = higher value; triggered by carbachol at its EC20. B-score at 10 µM. P49798. 310,000 tested, 0.45% active;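 active = B-score, a plate-corrected calcium signal, over three deviations above library mean, with baseline fluorescence within five deviations of library mean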;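 also: RGS4 expression induced by doxycycline in cells with stable M3 receptor; B-score is computed from the integrated fluorescence ratio over baseline after carbachol; higher B-score means a larger calcium signal and so more RGS4 inhibition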
Target sequence (P49798 whole entry, looked up): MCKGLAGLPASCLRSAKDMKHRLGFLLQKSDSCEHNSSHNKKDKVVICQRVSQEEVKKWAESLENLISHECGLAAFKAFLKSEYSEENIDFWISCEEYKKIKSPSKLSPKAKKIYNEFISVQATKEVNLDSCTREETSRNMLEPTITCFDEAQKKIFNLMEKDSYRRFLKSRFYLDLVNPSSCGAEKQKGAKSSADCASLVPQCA
MrgX1 antag conf – human MrgX1 receptor antagonism, re-confirmation screen; MrgX1-HEK293, BAM8-22 calcium flux, Fluo-4; stronger effect = lower value; remaining BAM8-22 calcium response % of control (stronger effect = lower value), % at 10 µM; 2,300 tested, 19% active; shares compounds with MrgX1 antag;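 active = remaining agonist calcium response no higher than 100% minus 3 SD of agonist-only control wells, with starting fluorescence near control levels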;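 also: agonist BAM8-22 given at a near maximal EC90 to ECmax level; peak minus minimum fluorescence divided by baseline after agonist addition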
HEK293 Ca flux – activity in parental HEK293 cells lacking MrgX1; shares compounds with MrgX1 antag; Fluo-4 calcium fluorescence, FDSS; fluorescence ratio F(max-min)/F0 at 10 µM; 4,000 tested, 2% active; AID 624111;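 active = duplicate-averaged calcium fluorescence ratio at least three times the standard deviation of buffer wells, a nonspecific response in parental cells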
HEK293 Ca counter – MrgX1 allosteric activator counter-screen hit in parental HEK293 cells | shares compounds with MrgX1 antag | parental HEK293 calcium flux, Fluo-4 fluorescence ratio; stronger effect = higher value | fluorescence ratio F(max-min)/F0 at 10 µM | 4,000 tested, 0.4% active;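 active = calcium fluorescence ratio, averaged over duplicates, at least 3 SD of the buffer-well ratio, meaning a nonspecific response in receptor-free cells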;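 also: untransfected parental HEK293 lacking MrgX1 used as counterscreen for MrgX1 allosteric activators; fluorescence change taken during the second addition on a kinetic imager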
HEK293 Ca cntr2 – MrgX1 activator counter-screen hit in parental HEK293 cells; shares compounds with MrgX1 antag; 4,000 tested, 8.7% active; fluorescence ratio F(max-min)/F0 at 10 µM; Fluo-4 calcium fluorescence (FDSS); stronger effect = higher value;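 active = calcium fluorescence ratio at least three times the spread of buffer wells, meaning a non-specific response in parental cells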
Large screens that a line does not name were inactive (follow-up assays come after a bar, where shown). Rows were chosen to be rich in hits. Some 3.8% of all compounds tested hit in one or more screens of this group.

Cc1ccc(O)c(CNc2nc3ccccc3n2C(C)C)c1	none
COc1cccc(C(=O)Nc2cccc(-c3nnc(-c4ccco4)o3)c2)c1	MrgX1 antag -5.5 (no result: Lipid droplet) | MrgX1 antag conf 60% | HEK293 Ca flux inactive | HEK293 Ca counter inactive | HEK293 Ca cntr2 inactive
CCCN(CCC)C(=O)CSc1nc2n[nH]c(C)c2c(=N)n1-c1ccc(OCC)cc1	none (no result: Lipid droplet)
CCCOc1ccc(CNC(=S)Nc2ccccc2)cc1Cl	MrgX1 antag -6.7 (no result: Lipid droplet) | MrgX1 antag conf 77% | HEK293 Ca flux inactive | HEK293 Ca counter inactive | HEK293 Ca cntr2 inactive
COC(=O)c1cccc(NC(=O)CSc2nc3cccnc3n2C)c1	MrgX1 antag -4.8 (no result: RGS4 pot, Lipid droplet, RGS4 block) | MrgX1 antag conf 74% | HEK293 Ca flux inactive | HEK293 Ca counter inactive | HEK293 Ca cntr2 inactive
CC1=C(C(N)=O)C(c2cccc(O)c2)n2nc(CCCO)nc2N1 (stereo not drawn)	MrgX1 antag -4.7 (no result: Lipid droplet) | MrgX1 antag conf inactive | HEK293 Ca flux inactive | HEK293 Ca counter inactive | HEK293 Ca cntr2 inactive
O=C(Cc1ccc([N+](=O)[O-])cc1)OCc1c(F)cccc1Cl	none
O=C(COc1ccc(Cl)cc1Cl)N/N=C/c1cccnc1	none
O=C(/C=C1\SC(=O)NC1=O)Nc1ccc(C(=O)O)cc1	MrgX1 antag -10 | MrgX1 antag conf inactive | HEK293 Ca flux inactive | HEK293 Ca counter inactive | HEK293 Ca cntr2 inactive
CCN(CC(=O)Nc1ccc(NC(C)=O)cc1)C(=O)CSc1ncnc2sc(C)c(C)c12	none (no result: Lipid droplet)
O=C(O)C(Cc1c[nH]c2ccccc12)NS(=O)(=O)c1ccc(Cl)cc1 (stereo not drawn)	none
CCOC(=O)C1CCN(C(=O)CSc2nc3ncccc3[nH]2)CC1	none
COc1ccc(NC(=O)NCc2cccnc2)cc1	MrgX1 antag -7.6 | MrgX1 antag conf inactive | HEK293 Ca flux inactive | HEK293 Ca counter inactive | HEK293 Ca cntr2 inactive
CC(=O)N1CN(CCCn2ccnc2)Cc2c1sc1c2CCCC1	MrgX1 antag -5.8 (no result: Lipid droplet) | MrgX1 antag conf inactive | HEK293 Ca flux inactive | HEK293 Ca counter inactive | HEK293 Ca cntr2 inactive
C[n+]1ccccc1/C=C/c1ccc([N+](=O)[O-])cc1	none
CCOC(=O)N1CCC(N2CCN(c3cc(C)ccc3C)CC2)CC1	MrgX1 antag -8.8 (no result: Lipid droplet) | MrgX1 antag conf inactive | HEK293 Ca flux inactive | HEK293 Ca counter inactive | HEK293 Ca cntr2 inactive
Cc1ccc2nc(Cc3ccc(N)cc3)[nH]c2c1	none (no result: Lipid droplet)
COc1ccc(OCC(=O)N2CCc3c([nH]c4ccccc34)C2c2ccccn2)cc1 (stereo not drawn)	MrgX1 antag -6.4 | MrgX1 antag conf inactive | HEK293 Ca flux inactive | HEK293 Ca counter inactive | HEK293 Ca cntr2 inactive
O=C(Cc1cccc2ccccc12)Nc1ccccc1C(=O)O	none
COc1ccccc1NC(=O)NC1(C(=O)N2CCN(C)CC2)CCCCC1	none
CCOC(=O)N1CCN(C(=O)C2CCN(Cc3nc(-c4ccccc4C)oc3C)CC2)CC1	MrgX1 antag -4.8 (no result: Lipid droplet) | MrgX1 antag conf inactive | HEK293 Ca flux inactive | HEK293 Ca counter inactive | HEK293 Ca cntr2 inactive
O=C(CSc1nc(-c2ccc(F)cc2)cs1)N1CCOCC1	MrgX1 antag -9.2 | MrgX1 antag conf inactive | HEK293 Ca flux inactive | HEK293 Ca counter inactive | HEK293 Ca cntr2 inactive
Cc1cc(NC(=O)c2c(-c3c(F)cccc3Cl)noc2C)no1	none
O=C(COc1ccccc1)Nc1cccc(-c2nc3cc4ccccc4cc3[nH]2)c1	MrgX1 antag -5.08 (no result: Lipid droplet) | MrgX1 antag conf 77.8% | HEK293 Ca flux inactive | HEK293 Ca counter inactive | HEK293 Ca cntr2 inactive
O=C(O)CCC(=O)NCc1ccc(F)cc1	MrgX1 antag -6.3 | MrgX1 antag conf inactive | HEK293 Ca flux inactive | HEK293 Ca counter inactive | HEK293 Ca cntr2 inactive
O=C(CSc1cccc[n+]1[O-])c1ccc(Cl)s1	none
CC(=O)c1cccc(NC(=O)Oc2ccccc2)c1	MrgX1 antag -7.8 (no result: Lipid droplet) | MrgX1 antag conf inactive | HEK293 Ca flux inactive | HEK293 Ca counter inactive | HEK293 Ca cntr2 inactive
COc1cccc(C(=O)NCc2cccnc2)c1	MrgX1 antag -5.5 | MrgX1 antag conf inactive | HEK293 Ca flux inactive | HEK293 Ca counter inactive | HEK293 Ca cntr2 inactive
CCOC(=O)C1CCCN(C(=O)c2cccc(NC(=O)C(CC)CC)c2)C1 (stereo not drawn)	none
COc1cc(C(=O)NCCOc2cc(C)cc(C)c2)cc(OC)c1OC	none (no result: Lipid droplet)
CCn1c(Cc2cccs2)nnc1SCC(=O)NC1CC1	none
COc1ccc(N2CC(C(=O)Nc3cccc(S(=O)(=O)N4CCCC4)c3)CC2=O)c(OC)c1 (stereo not drawn)	MrgX1 antag -9 (no result: Lipid droplet) | MrgX1 antag conf inactive | HEK293 Ca flux inactive | HEK293 Ca counter inactive | HEK293 Ca cntr2 inactive
Cn1c(=O)c2c(nc(CN3CCOCC3)n2CC(O)CO)n(C)c1=O (stereo not drawn)	none
Cc1ccccc1OCCCN1CCCC1	MrgX1 antag -7.22 (no result: Lipid droplet) | MrgX1 antag conf inactive | HEK293 Ca flux inactive | HEK293 Ca counter inactive | HEK293 Ca cntr2 inactive
CCOc1ccc(NC(=O)CN2CCN(c3ccc(F)cc3)CC2)cc1	MrgX1 antag -5.5 | MrgX1 antag conf inactive | HEK293 Ca flux inactive | HEK293 Ca counter inactive | HEK293 Ca cntr2 inactive
O=C(Nc1ccccc1Cl)c1cc(=O)c2ccccc2o1	none
COc1ccc(S(=O)(=O)N(C)c2ccc(C(=O)N3CCC(C(N)=O)CC3)cc2)cc1OC	none
CC(C)c1ccc(NC(=O)COc2ccc(F)cc2C(=O)c2cnn(-c3ccccc3)c2)cc1	MrgX1 antag -5.32 | MrgX1 antag conf inactive | HEK293 Ca flux inactive | HEK293 Ca counter inactive | HEK293 Ca cntr2 inactive
COCCN1C(=O)/C(=C/c2ccc(N3CCCC3)cc2)SC1=S	MrgX1 antag -12 | MrgX1 antag conf inactive | HEK293 Ca flux inactive | HEK293 Ca counter inactive | HEK293 Ca cntr2 inactive
C/C=C/c1ccc(Oc2nnnn2-c2ccc(C(=O)O)cc2)c(OC)c1	MrgX1 antag -4.6 | MrgX1 antag conf inactive | HEK293 Ca flux inactive | HEK293 Ca counter inactive | HEK293 Ca cntr2 inactive
COc1ccc(NC(=O)C/C(C)=N/NC(=O)COc2ccc(OC)cc2)cc1	none
O=C(Nc1ccc2c(c1)OCO2)c1cnn2c(C(F)(F)F)cc(-c3ccco3)nc12	none (no result: RGS4 pot, Lipid droplet, RGS4 block)
